According to PubChem BioAssay AID493070 (Broad Institute, 2011):
Values without a mark were called inactive.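 Rule for the calls: active = growth signal loss with fitted half-maximal concentration up to ten times the top valid dose; inconclusive = flat curve with 30 to 70% inhibition, or poor fit; inactive = the rest, including opposite-direction effects.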

Assay: single-agent antifungal toxicity against Candida – Alamar Blue fluorescence, dry powder, set 5, counter-screen, dose response (AID 493070)
Conditions: C. albicans CaCi-2 growth, 48 h; series mostly up to 26 µM; activity change, negative = inhibition: at the top concentration
Outline: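 System – C. albicans CaCi-2 grown without fluconazole · Buffer or medium – RPMI synthetic defined medium · Dosing – test compound delivered to wells by pin transfer · Times – 48 h growth at 37 °C, 2 h dye step · Signal – Alamar Blue fluorescence at 1:200 final, excitation 544 nm, emission 590 nm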

Structure (SMILES)	activity change, negative = inhibition
CC1CCN(C(=O)Cn2c3ccccc3c3nc4n(c(=O)c32)CCS4)CC1	2.14%
O=C(Cn1c2ccc(F)cc2c2nc3n(c(=O)c21)CCS3)N1CCCCC1	-3.59%
COC(=O)Cn1nc(-c2ccc(Cl)cc2)c2ccccc21	0.372%
O=C(Cn1c2ccc(F)cc2c2nc3n(c(=O)c21)CCS3)N1CCCCCC1	-9.37%
N#Cc1cccc(N2CCN(C(=O)c3ccc(Cl)cc3)CC2)n1	-1.78%
O=C(Cn1c2ccccc2c2nc3n(c(=O)c21)CCS3)N1CCCCC1	-12%
O=c1c2[nH]c3ccccc3c2nc2n1CCS2	1.63%
